This is a sample that favours compounds with a hit; in the whole collection about 1.9% have one here.
CHRM4 antagonist – antagonists of human muscarinic M4 receptor (CHRM4) | 0.73% of 360,000 active | CHO-hM4 cells, ACh EC80, Fluo-8 calcium fluorescence | AID 624125 | P08173 | inhibition, % at 3 µM;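 active = inhibition above its plate's cutoff, the mean inhibition of sample wells plus 3 SD, cut at about 27% in these data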;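 also: 0% = acetylcholine EC80 with DMSO and 100% = DMSO without agonist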
Target sequence (P08173 whole entry, looked up): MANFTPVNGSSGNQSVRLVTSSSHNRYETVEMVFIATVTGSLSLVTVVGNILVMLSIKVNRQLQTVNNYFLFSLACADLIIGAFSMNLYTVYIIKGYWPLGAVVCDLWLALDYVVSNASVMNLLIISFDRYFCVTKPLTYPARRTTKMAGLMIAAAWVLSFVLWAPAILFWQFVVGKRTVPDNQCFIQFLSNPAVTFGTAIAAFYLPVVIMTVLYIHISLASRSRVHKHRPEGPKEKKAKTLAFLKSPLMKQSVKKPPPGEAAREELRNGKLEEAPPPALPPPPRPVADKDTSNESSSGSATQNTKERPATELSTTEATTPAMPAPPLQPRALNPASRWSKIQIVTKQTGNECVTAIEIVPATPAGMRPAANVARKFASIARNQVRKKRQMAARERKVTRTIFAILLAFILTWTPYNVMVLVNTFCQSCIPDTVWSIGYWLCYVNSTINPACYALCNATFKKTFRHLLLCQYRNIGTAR
CHRM5 PAM – potentiates acetylcholine response at human M5 receptor. P08912. CHO-K1 hM5, Fluo-8 calcium, ACh EC20 PAM; 0% = ACh EC20, 100% = ACh EC100. activation, % at 3 µM. 0.3% of 360,000 active;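 active = activation above the run cutoff, the mean activation of all test compounds plus 3 SD, cut at about 18% in these data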
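System: CHO-K1 cell line with stable human muscarinic M5 receptor expression | Also added: EC20 acetylcholine as agonist stimulus | Compound: One concentration, 3 µM final (nominal) | Timing: Fluo-8 loading 80 min at 37 °C plus 30 min room temperature | Measured by: Fluo-8 calcium dye fluorescence, kinetic read | Read-out basis: % activation, ACh-normalized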
M5 ag – CHRM5 agonism in calcium assay | CHO-K1 hM5 cells, Fluo-8 calcium fluorescence; 0% DMSO wells, 100% maximal acetylcholine response | activation, % at 3 µM | AID 624037 | 0.19% of 360,000 active | P08912;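 active = activation above the run's mean over test compounds plus 3 SD, cut at about 23% in these data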;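 also: signal is peak over basal fluorescence ratio across the kinetic read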
CHRM4 PAM – positive allosteric modulators of human muscarinic M4 receptor | CHO-K1 hM4/Gqi5, Fluo-8 calcium fluorescence, ACh EC20; 0% = ACh EC20, 100% = maximal ACh | activation, % at 3 µM | 0.4% of 360,000 active | AID 624126;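 active = activation above its plate's cutoff, the mean activation of sample wells plus 3 SD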
M5 antag – blocks acetylcholine activation of human M5 receptor. P08912. CHO-hM5 cells, Fluo-8 calcium fluorescence, ACh EC80. inhibition, % at 3 µM. 0.59% of 360,000 active;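 active = inhibition above a per-plate cutoff, the mean of that plate's test compounds plus 3 SD, cut at about 27% in these data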;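 also: 0% = acetylcholine EC80 with DMSO and 100% = DMSO without agonist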
M4 ag – CHRM4 agonism in calcium assay | AID 624127 | activation, % at 3 µM | 0.14% of 360,000 active | CHO-K1 hM4/Gqi5, Fluo-8 calcium fluorescence; vehicle 0%, full acetylcholine response 100%;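 active = activation above the run mean over all test wells plus 3 SD, cut at about 32% in these data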;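 also: peak over basal fluorescence ratio per well then scaled between controls; 0% = DMSO wells and 100% = acetylcholine at EC100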
* hit, by the source's call.

SMILES	CHRM4 antagonist	CHRM5 PAM	M5 ag	CHRM4 PAM	M5 antag	M4 ag
CNCCCC1c2ccccc2C=Cc2ccccc21	91*	-19	0	-18	99*	4
CCCCn1cnc2c(cnn2-c2ccc(F)cc2)c1=O	37*	-6	1	-5	2	1
Cc1ccc(S(=O)(=O)N/N=C/c2ccc(OC3CSC3)cc2)cc1	20	-1	38*	4	15	42*
O=C(CNC(=O)c1cccc(-n2cccc2)c1)Nc1ccccc1Br	-21	-4	0	-2	1	1
COc1ccc(CNC(=O)[C@@H]2CC=C[C@@H]3CCN(Cc4ccc(Cl)c(Cl)c4)C(=O)[C@@H]32)cc1	-6	-4	1	10	9	5
O=C(CNS(=O)(=O)c1cccs1)N1CCN(c2ccccc2F)CC1	-36	7	-1	17*	-15	6
COc1ccc(C(C)(O)c2nc(-c3ccc(N(C)C)cc3)cs2)cc1 (stereo not given)	-12	-11	4	5	11	8
CCC(=O)N1CCN(C(=O)c2ccccc2)CC1	75*	-10	1	-16	-2	0
CCCN(CCC)C(=O)c1ccc2c(c1)S(=O)(=O)c1ccccc1C2=O	2	-9	-6	0	30*	3
COc1ccc(S(=O)(=O)N=N/C=C2\C=CC=CN2O)cc1OC	-6	-10	-1	1	15	0
CCCNS(=O)(=O)c1ccc(OCC(=O)Nc2ccc3c(c2)OCO3)cc1	45*	-2	-2	-9	5	-1
Cc1ccc(OCC(O)Cn2c(=N)n(Cc3ccccc3)c3ccccc32)cc1 (stereo not given)	12	-7	3	-24	10	33*
CC(C)N1CCN(Cc2cc(F)ccc2-n2cccn2)CC1CCO (stereo not given)	7	-5	-6	-1	7	0
CC(C)(C)c1ccc(OCCC(=O)OCC(=O)N2c3ccccc3NC(=O)C2(C)C)cc1	59*	-35	3	-13	36*	24
COC(=O)c1c(NC(=O)C2=COCCO2)sc(C)c1C	7	-1	-5	25*	6	0
CCN1C(=O)/C(=C/c2c(C)nn(C)c2C)SC1=S	2	-7	-5	30*	11	4
Cc1ccc(C)c(C(O)c2ncc(-c3ccc(Cl)cc3)[nH]2)c1 (stereo not given)	-11	-4	5	8	4	7
CCOC(=O)C1(C)CCCN1C(=O)c1ccccc1F (stereo not given)	-24	3	1	5	-11	0
CS(=O)(=O)c1ccc(NS(=O)(=O)c2ccc(Cl)c(C(=O)NCc3ccco3)c2)cc1	-39	-3	1	24*	-1	0
O=C(CC[C@H]1O[C@@H](n2ccc(=O)[nH]c2=O)[C@H](O)[C@@H]1O)N[C@@H](Cc1ccccc1)C(=O)NCC1CCCCC1	1	9	1	-3	-8	1
O=NN(Cc1cccnc1)C(=O)NC1CCCCC1	6	-4	-3	1	5	0
CCc1nc2ccc(C(=O)N(CC)CCN(C)C)cn2c1N(C=O)CCC(C)C	-9	2	0	7	-2	1
O=C(NC(c1ccccc1)c1ccc2ccccc2n1)C1CCN(Cc2ccc(Cl)c(Cl)c2)CC1 (stereo not given)	-4	-7	-1	-2	1	-1
Cc1c(O)c(S(=O)c2ccccc2)c(=O)n(-c2ccccc2)c1-c1ccccc1 (stereo not given)	2	-3	1	-3	0	0
COc1cc(/C=C/CNC[C@H]2O[C@@H](n3cnc4c(N)ncnc43)[C@H](O)[C@@H]2O)ccc1O	-4	-2	1	2	1	1
SMILES	CHRM4 antagonist	CHRM5 PAM	M5 ag	CHRM4 PAM	M5 antag	M4 ag
O=C(NNS(=O)(=O)c1ccc2ccccc2c1)C1CCN(Cc2ccccc2)CC1	41*	-23	-4	-23	46*	2
Cc1ccc(NC(=O)Nc2ccccc2)cc1[N+](=O)[O-]	17	-21	10	-27	16	19
CCOC(=O)C1CCN(C(=O)COC(=O)/C=C/c2ccccc2)CC1	-13	3	7	9	-3	2
Cn1nc(C(C)(C)C)cc1C(=O)NCc1ccc2c(c1)OCO2	10	-11	5	-9	29*	13
CC(C)C(O)(C#CCN1CCCCCC1)c1ccccc1 (stereo not given)	54*	-20	-9	-23	60*	2
O=C(Cn1c(=O)n(-c2cccc(Cl)c2)c(=O)n1CC(=O)N1CCCCC1)N1CCCCC1	2	-2	-2	18	2	1
CC(C)C1C(=O)N(Cc2cn(Cc3ccco3)nn2)CCS(=O)(=O)N1Cc1ccc(-c2ccc(Cl)c(Cl)c2)cc1 (stereo not given)	-9	-5	0	1	0	4
CCOc1ccc(NC(=O)Nc2cc(OCC(F)(F)F)cc(OCC(F)(F)F)c2)cc1	9	-15	1	-9	28*	10
COc1ccc(-c2c[n+](CC(=O)N3c4ccccc4Sc4ccccc43)c3n2CCC3)cc1	53*	-35	-18	-69	41*	0
O=C(Nc1ccc(Cl)c(Cl)c1)OCc1cncs1	20	-10	-4	2	17	8
Fc1ccccc1-c1nc(NCC2CC2)nc2ccsc12	10	-6	-3	-4	3	-2
CC1CCC(C(C)C)C(OC(=O)C[n+]2cc(-c3ccc(Cl)cc3)n3c2CCC3)C1 (stereo not given)	29*	-36	-18	-35	53*	0
CCOC(=O)c1cn(CC)c2cc(N3CCN(C)CC3)c(F)cc2c1=O	4	6	-3	3	-5	1
CC(=O)c1ccc(N2CCN(C(=O)c3ccc(Cl)c(NC4=NC5CS(=O)(=O)CC5S4)c3)CC2)cc1 (stereo not given)	17	21*	-1	48*	29*	16
Cn1c(=O)c2cc(NC(=O)NCc3ccc(Cl)cc3Cl)ccc2n1Cc1ccccc1	1	-2	-1	3	-2	0
CCOC(=O)CSc1nc(C)c2cccc(C)c2n1	-8	19*	0	8	-5	0
O=C1N[C@@H](c2ccccc2)COC(=O)[C@@H](Cc2ccc(F)cc2)C/C=C\C[C@@H]1CC(=O)N(CCO)Cc1ccccc1	17	-31	15	-13	10	56*
Cc1nc(-[n+]2nc(-c3ccncc3)nn2-c2ccccc2)sc1C	9	4	-6	-1	-2	-1
Cc1sc2ncnc(NS(=O)(=O)c3ccc(Cl)cc3)c2c1C	-5	4	3	6	9	3
CCOC(=O)C1CCCN(C(=S)Nc2cccc(Cl)c2)C1 (stereo not given)	7	-12	33*	-4	-2	6
